Source: ChEMBL document CHEMBL1149790, “Synthesis of some novel thiourea derivatives obtained from 5-[(4-aminophenoxy)methyl]-4-alkyl/aryl-2,4-dihydro-3H-1,2,4-triazole-3-thiones and evaluation as antiviral/anti-HIV and anti-tuberculosis agents” (Eur J Med Chem, 2008)
Converted amounts (≈) assume the structure as drawn.

Columns and labels:
[1] = tested on: Human immunodeficiency virus 1; assay: Antiviral activity against HIV1 3B in human MT4 cells assessed as protection against virus-induced cytopathogenicity by MTT assay; format: functional, organism-based; set-up: Activity: concentration or dose not given beside the values; conditions: for IC50: Human immunodeficiency virus 1, 3B, MT4
Procedure, shortened: (§1)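 MT-4 cells at 6 × 10⁵ cells/ml infected with HIV-1 IIIB or HIV-2 ROD at 100–300 CCID50; compounds in serial five-fold dilutions, triplicate mock- and virus-infected wells. MTT viability read at 540 and 690 nm after 5 days, median OD of three wells; EC50 = 50% protection from viral cytopathic effect.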

[2] = tested on: Human immunodeficiency virus 2; assay: Antiviral activity against HIV2 ROD in human MT4 cells assessed as protection against virus-induced cytopathogenicity by MTT assay; format: functional, organism-based; set-up: Activity: concentration or dose not given beside the values; conditions: for IC50: Human immunodeficiency virus 2, ROD, MT4; procedure, shortened: as §1
[3] = Cytotoxicity against human MT4 cells by MTT assay; format: cell-based
Procedure, shortened: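 Mock-infected MT-4 cells (6 × 10⁵ cells/ml) with serial five-fold compound dilutions in triplicate; MTT reduction read at 540 and 690 nm after 5 days, median OD of three wells; CC50 = concentration reducing OD540 of mock-infected control by 50%.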

[4] = Cytotoxicity against human HeLa cells; format: cell-based
Procedure, shortened: (§2)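 Uninfected cell cultures exposed to test compounds alongside antiviral assays; minimum cytotoxic concentration (MCC) = concentration causing a microscopically detectable alteration of cell morphology.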

[5] = tested on: Vesicular stomatitis virus; assay: Antiviral activity against vesicular stomatitis virus in human HeLa cells assessed as inhibition of virus-induced cytopathogenicity; format: functional
Procedure, shortened: (§3)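 Confluent cell monolayers (E6SM, HEL, HeLa or Vero, per line) inoculated with 100 CCID50 virus; 1 h adsorption, residual virus removed, then incubated with compound at 400, 200, 100 … µg/ml. Cytopathicity scored once complete in untreated virus controls; MIC = concentration inhibiting virus-induced cytopathicity.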

Coxsackievirus B4 [6] = assay: Antiviral activity against Coxsackie virus B4 in human HeLa cells assessed as inhibition of virus-induced cytopathogenicity; format: functional; conditions: Enterovirus B; procedure, shortened: as §3
[7] = tested on: Respiratory syncytial virus; assay: Antiviral activity against respiratory syncytial virus in human HeLa cells assessed as inhibition of virus-induced cytopathogenicity; format: functional; procedure, shortened: as §3
[8] = Cytotoxicity against human E6SM cells; format: cell-based; conditions: E6SM cells; procedure, shortened: as §2
[9] = Cytotoxicity against human HEL cells assessed as alteration of cell morphology; format: cell-based; procedure, shortened: as §2
Human alphaherpesvirus 1 [10] = assay: Antiviral activity against HSV1 KOS in human E6SM cells assessed as reduction of virus-induced cytopathogenicity; format: functional; conditions: Human alphaherpesvirus 1, KOS; procedure, shortened: as §3
Human alphaherpesvirus 1 [11] = assay: Antiviral activity against HSV1 KOS in human HEL cells assessed as reduction of virus-induced cytopathogenicity; format: functional; conditions: Human alphaherpesvirus 1, KOS; procedure, shortened: as §3
Human alphaherpesvirus 2 [12] = assay: Antiviral activity against HSV2 G in human E6SM cells assessed as reduction of virus-induced cytopathogenicity; format: functional; conditions: Human alphaherpesvirus 2, G; procedure, shortened: as §3
Human alphaherpesvirus 2 [13] = assay: Antiviral activity against HSV2 G in human HEL cells assessed as reduction of virus-induced cytopathogenicity; format: functional; conditions: Human alphaherpesvirus 2, G; procedure, shortened: as §3
[14] = tested on: Vesicular stomatitis virus; assay: Antiviral activity against in Vesicular stomatitis virus in human E6SM cells assessed as reduction of virus-induced cytopathogenicity; format: functional; procedure, shortened: as §3
[15] = tested on: Vesicular stomatitis virus; assay: Antiviral activity against in Vesicular stomatitis virus in human HEL cells assessed as reduction of virus-induced cytopathogenicity; format: functional; procedure, shortened: as §3
Human alphaherpesvirus 1 [16] = assay: Antiviral activity against thymidine kinase deficient and acyclovir resistant HSV1 KOS in human E6SM cells assessed as reduction of virus-induced cytopathogenicity; format: functional; conditions: Human alphaherpesvirus 1, KOS; procedure, shortened: as §3
Human alphaherpesvirus 1 [17] = assay: Antiviral activity against thymidine kinase deficient and acyclovir resistant HSV1 KOS in human HEL cells assessed as reduction of virus-induced cytopathogenicity; format: functional; conditions: Human alphaherpesvirus 1, KOS; procedure, shortened: as §3
Vero = assay: Cytotoxicity against african green monkey Vero cells; format: cell-based; conditions: chlorocebus sabaeus; procedure, shortened: as §2
Coxsackievirus B4 [18] = assay: Antiviral activity against Coxsackie virus B4 in african green monkey Vero cells assessed as reduction of virus-induced cytopathogenicity; format: functional; conditions: Enterovirus B; procedure, shortened: as §3
Punta Toro virus = assay: Antiviral activity against Punta Toro virus in african green monkey Vero cells assessed as reduction of virus-induced cytopathogenicity; format: functional; procedure, shortened: as §3
Human respirovirus 3 = assay: Antiviral activity against Parainfluenza 3 virus in african green monkey Vero cells assessed as reduction of virus-induced cytopathogenicity; format: functional; procedure, shortened: as §3
[19] = tested on: Mammalian orthoreovirus 1; assay: Antiviral activity against Reo virus 1 in african green monkey Vero cells assessed as reduction of virus-induced cytopathogenicity; format: functional; procedure, shortened: as §3
Sindbis virus = assay: Antiviral activity against Sindbis virus in african green monkey Vero cells assessed as reduction of virus-induced cytopathogenicity; format: functional; procedure, shortened: as §3

Row | SMILES | MCC [4] [µg/mL] | MIC [5] [µg/mL] | MIC (Coxsackievirus B4 [6]) [µg/mL] | MIC [7] [µg/mL] | MCC [8] [µg/mL] | MCC [9] [µg/mL] | MIC (Human alphaherpesvirus 1 [10]) [µg/mL] | MIC (Human alphaherpesvirus 1 [11]) [µg/mL] | MIC (Human alphaherpesvirus 2 [12]) [µg/mL] | MIC (Human alphaherpesvirus 2 [13]) [µg/mL] | MIC [14] [µg/mL] | MIC [15] [µg/mL] | MIC (Human alphaherpesvirus 1 [16]) [µg/mL] | MIC (Human alphaherpesvirus 1 [17]) [µg/mL] | Activity (Vero) | MIC (Coxsackievirus B4 [18]) [µg/mL] | MIC (Punta Toro virus) [µg/mL] | MIC (Human respirovirus 3) [µg/mL] | MIC [19] [µg/mL] | MIC (Sindbis virus) [µg/mL] | further results
1 | Cn1c(-c2ccc(NC(=S)Nc3ccccc3)cc2)n[nH]c1=S | 80 | > 16 | > 16 | > 16 | 400 | 400 | > 80 | > 80 | > 80 | > 80 | > 80 | > 80 | 48 (≈ 141 µM) | 48 (≈ 141 µM) | 400 µg/mL | > 80 | > 80 | > 80 | > 80 | > 80 | Activity [1]: 35%; IC50 [1]: > 42.8 µg/mL; Activity [2]: 10%; IC50 [2]: > 42.8 µg/mL; CC50 [3]: 42.8 µg/mL (≈ 125 µM)
2 | CCNC(=S)Nc1ccc(-c2n[nH]c(=S)n2-c2ccccc2)cc1 | ≥ 80 | > 80 | > 80 | > 80 | ≥ 3.2 | ≥ 3.2 | > 3.2 | > 3.2 | > 3.2 | > 3.2 | > 3.2 | > 3.2 | > 3.2 | > 3.2 | >= 80 ug ml-1 | > 80 | > 80 | > 80 | > 80 | > 80 | Activity [1]: 5.5%; IC50 [1]: > 91.3 µg/mL; Activity [2]: 3%; IC50 [2]: > 91.3 µg/mL; CC50 [3]: 91.3 µg/mL (≈ 257 µM)
3 | C=CCNC(=S)Nc1ccc(-c2n[nH]c(=S)n2CCCCCC)cc1 | 80 | > 16 | > 16 | > 16 | 80 | 80 | > 16 | > 16 | > 16 | > 16 | > 16 | > 16 | > 16 | > 16 | >= 16 ug ml-1 | > 16 | > 16 | > 16 | > 16 | > 16 | Activity [1]: 4%; IC50 [1]: > 10.1 µg/mL; Activity [2]: 0%; IC50 [2]: > 10.1 µg/mL; CC50 [3]: 10.1 µg/mL (≈ 26.8 µM)
4 | C=CCNC(=S)Nc1ccc(-c2n[nH]c(=S)n2CC)cc1 | 400 | > 80 | > 80 | > 80 | 400 | 400 | 240 (≈ 751 µM) | 240 (≈ 751 µM) | 240 (≈ 751 µM) | 240 (≈ 751 µM) | > 80 | > 80 | 240 (≈ 751 µM) | 240 (≈ 751 µM) | >= 80 ug ml-1 | > 80 | 80 (≈ 250 µM) | > 80 | > 80 | > 80 | Activity [1]: 8.5%; IC50 [1]: > 57 µg/mL; Activity [2]: 0%; IC50 [2]: > 57 µg/mL; CC50 [3]: 57 µg/mL (≈ 178 µM)
5 | Nc1ncnc2c1ncn2C[C@H](O)CO [(S)-DHPA] | > 400 | > 400 | > 400 | > 400 | – | – | – | – | – | – | – | – | – | – | > 400 µg/mL | > 400 | > 400 | > 400 | > 400 | > 400 | –
6 | CNC(=S)Nc1ccc(-c2n[nH]c(=S)n2-c2ccccc2)cc1 | ≥ 400 | > 400 | > 400 | > 400 | 400 | 400 | 240 (≈ 703 µM) | 240 (≈ 703 µM) | > 80 | > 80 | > 80 | > 80 | 240 (≈ 703 µM) | 240 (≈ 703 µM) | >= 80 ug ml-1 | > 80 | > 80 | > 80 | > 80 | > 80 | Activity [1]: 23.5%; IC50 [1]: > 94.4 µg/mL; Activity [2]: 0%; IC50 [2]: > 94.4 µg/mL; CC50 [3]: 94.4 µg/mL (≈ 276 µM)
7 | NC(=O)c1ncn([C@@H]2O[C@H](CO)[C@@H](O)[C@H]2O)n1 [RIBAVIRIN] | > 400 | 48 (≈ 197 µM) | 240 (≈ 983 µM) | 9.6 (≈ 39.3 µM) | > 400 | > 400 | 9.6 (≈ 39.3 µM) | 9.6 (≈ 39.3 µM) | 48 (≈ 197 µM) | 48 (≈ 197 µM) | 240 (≈ 983 µM) | 240 (≈ 983 µM) | 48 (≈ 197 µM) | 48 (≈ 197 µM) | > 400 µg/mL | > 400 | 48 (≈ 197 µM) | 48 (≈ 197 µM) | 48 (≈ 197 µM) | 240 (≈ 983 µM) | –
